In series [1] the target is T1, Cytochrome P450 11B1, mitochondrial (Homo sapiens, UniProt P15538).
T1 sequence (P15538 whole entry): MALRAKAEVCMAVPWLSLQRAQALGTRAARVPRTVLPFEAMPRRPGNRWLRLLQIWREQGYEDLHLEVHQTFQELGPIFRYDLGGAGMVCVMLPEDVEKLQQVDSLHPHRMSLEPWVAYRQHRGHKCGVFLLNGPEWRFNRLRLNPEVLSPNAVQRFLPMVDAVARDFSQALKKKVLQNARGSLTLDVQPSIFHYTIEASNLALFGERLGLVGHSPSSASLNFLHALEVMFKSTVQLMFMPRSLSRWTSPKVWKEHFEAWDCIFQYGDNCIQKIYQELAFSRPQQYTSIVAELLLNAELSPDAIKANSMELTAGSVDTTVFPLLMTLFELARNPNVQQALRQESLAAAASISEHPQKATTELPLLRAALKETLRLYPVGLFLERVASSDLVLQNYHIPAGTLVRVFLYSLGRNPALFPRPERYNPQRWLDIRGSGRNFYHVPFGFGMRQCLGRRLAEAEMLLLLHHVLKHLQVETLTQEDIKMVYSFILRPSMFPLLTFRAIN
The experiment in a line: Inhibition of human CYP11B1 expressed in hamster V79MZ cells using [1,2-3H]-11-deoxycorticosterone as substrate after 6 hrs by HPLC analysis. It counts as cell-based. The essentials:
(§1)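 V79MZ cells expressing recombinant human CYP11B1 or CYP11B2, or rat CYP11B1, incubated with [1,2-³H]-11-deoxycorticosterone (100 nM) and inhibitor over a range of concentrations; ketoconazole as reference.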

Series [2] addresses T2, Cytochrome P450 11B2, mitochondrial (Homo sapiens, UniProt P19099).
T2 sequence (P19099 whole entry): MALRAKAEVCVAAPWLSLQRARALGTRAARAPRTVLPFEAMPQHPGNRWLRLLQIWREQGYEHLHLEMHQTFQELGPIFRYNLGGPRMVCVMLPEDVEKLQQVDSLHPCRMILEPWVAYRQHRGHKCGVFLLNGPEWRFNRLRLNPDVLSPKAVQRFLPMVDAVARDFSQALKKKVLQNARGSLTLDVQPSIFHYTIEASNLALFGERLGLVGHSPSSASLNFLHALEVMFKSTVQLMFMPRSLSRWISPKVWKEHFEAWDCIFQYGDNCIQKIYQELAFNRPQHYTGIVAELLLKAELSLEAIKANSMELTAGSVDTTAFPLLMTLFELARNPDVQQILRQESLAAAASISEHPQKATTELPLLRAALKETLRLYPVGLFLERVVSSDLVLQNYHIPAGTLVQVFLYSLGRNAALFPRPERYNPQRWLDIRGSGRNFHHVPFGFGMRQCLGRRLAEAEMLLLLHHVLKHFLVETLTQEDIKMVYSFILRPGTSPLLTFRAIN
The experiment in a line: Inhibition of human CYP11B2 expressed in hamster V79MZ cells using [1,2-3H]-11-deoxycorticosterone as substrate after 6 hrs by HPLC analysis. It counts as ADME, cell-based. In outline:
as §1

Series [3] can be described thus: Selectivity ratio of IC50 for human CYP11B2 expressed in hamster V79MZ cells to IC50 for human CYP11B1 expressed in hamster V79MZ cells. The essentials:
as §1

A short description of series [4]: Half life in rat liver S9 fractions at 1 uM in presence of NADPH/UDPGA by LC-MS/MS analysis. The format is ADME, tissue-based. The essentials: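 Samples taken at 0, 5, 15 and 60 min, stopped with cold acetonitrile containing internal standard. Remaining parent measured by LC-MS/MS.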
For series [5], the target named is T3, Cytochrome P450 11B1, mitochondrial (Rattus norvegicus, UniProt P15393).
T3 sequence (P15393 whole entry): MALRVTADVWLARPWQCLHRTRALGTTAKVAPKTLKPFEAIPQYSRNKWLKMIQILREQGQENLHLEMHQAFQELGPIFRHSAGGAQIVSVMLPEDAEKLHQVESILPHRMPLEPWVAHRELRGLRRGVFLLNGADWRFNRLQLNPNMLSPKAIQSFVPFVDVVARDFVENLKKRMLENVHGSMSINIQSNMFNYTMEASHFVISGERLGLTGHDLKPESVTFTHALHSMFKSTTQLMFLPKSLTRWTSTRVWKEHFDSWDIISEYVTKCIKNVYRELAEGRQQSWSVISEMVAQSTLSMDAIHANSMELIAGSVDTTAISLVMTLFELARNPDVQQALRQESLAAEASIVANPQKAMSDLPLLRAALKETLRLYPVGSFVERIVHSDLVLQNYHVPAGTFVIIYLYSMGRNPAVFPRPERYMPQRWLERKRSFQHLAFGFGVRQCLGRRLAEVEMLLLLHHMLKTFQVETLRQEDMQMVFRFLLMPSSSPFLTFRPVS
The experiment in a line: Inhibition of CYP11B1 in Sprague-Dawley rat adrenal tissue using 11-deoxycorticosterone as substrate after 4 hrs by SPA.

As to `Cc1cncc(Cc2ccc(NC3CC3)nc2)c1`, the half-inhibitory concentration (IC50) – broadly, the point on the concentration scale where inhibition reaches its midpoint – in series [1] was 4 nM; in series [2], 32 nM. The “Ratio IC50” value in series [3] was determined as 8.

Turning to `Cc1cncc(Cc2csnc2-c2ccccc2)c1`, the IC50 in series [1] is 48 nM; in series [2], 152 nM. The “Ratio IC50” value in series [3] is recorded as 3.

`Cc1cncc(Cc2ccc(-c3ccccc3F)nc2)c1`: the values for the IC50 in series [1] and in series [2] were 3 nM and 27 nM, respectively. Also, the “Ratio IC50” value in series [3] is reported as 9.

Regarding `Cc1cncc(Cc2cc(-c3ccccc3)nn2C)c1`, the IC50 was 1 nM in series [1] and 6 nM in series [2]. For the same molecule, the “Ratio IC50” value in series [3] is recorded as 6.

Take `Cc1cncc(Cc2ccc(S(=O)(=O)c3ccccc3)nc2)c1`: the IC50 was found to be 20 nM in series [1] and 173 nM in series [2]. In addition, the “Ratio IC50” value in series [3] is reported as 9.

For the molecule `Cc1cncc(Cc2cnc(-c3ccccc3)s2)c1`, the IC50 in series [1] is 9 nM; in series [2], 24 nM. Besides, in series [3], the “Ratio IC50” value came out at 3.

With `c1ccc(-c2cc(Cn3ccnc3)sn2)cc1`, the figures for the IC50 in series [1] and in series [2] were 14 nM and 120 nM, respectively. Moreover, in series [3], the “Ratio IC50” value was 9.

For `Cn1c(Cn2ccnc2)cnc1-c1ccccc1`, the IC50 worked out at 516 nM in series [1] and 507 nM in series [2]. Besides, the “Ratio IC50” value in series [3] came to 1.

For `c1ccc(-c2ncc(Cn3ccnc3)[se]2)cc1`, the 50% inhibitory concentration (IC50) was 104 nM in series [1] and 657 nM in series [2]. The “Ratio IC50” value in series [3] was determined as 6.

Turning to `Cc1cncc(Cc2ccc(-c3ccoc3)nc2)c1`, the half-inhibitory concentration (IC50) was determined as 4 nM in series [1] and 28 nM in series [2]. Further, the “Ratio IC50” value in series [3] stood at 7.

On to `Cc1cncc(Cc2ccc(S(=O)(=O)c3ccccc3F)nc2)c1`, for which the IC50 is 2 nM in series [1] and 17 nM in series [2]. In addition, the “Ratio IC50” value in series [3] was found to be 9.

Take `c1ccc(-c2ncc(Cn3ccnc3)o2)cc1`: the IC50 stood at 150 nM in series [1] and 520 nM in series [2]. Also, the “Ratio IC50” value in series [3] amounted to 4.

Take `Cc1cncc(Cc2ccc(-c3ccnn3C)nc2)c1`: the figures for the IC50 in series [1] and in series [2] were 16 nM and 97 nM, respectively. The “Ratio IC50” value in series [3] worked out at 6.

As for `Cc1cncc(Cc2ccc(N3CCOCC3)nc2)c1`, the IC50 was determined as 22 nM in series [1] and 90 nM in series [2]. For the same molecule, the “Ratio IC50” value in series [3] came out at 4.

For the molecule `Cc1cncc(Cc2cc(-c3ccccc3)n[nH]2)c1`, the IC50 is 137 nM in series [1] and 586 nM in series [2]. Further, the “Ratio IC50” value in series [3] came to 4.

As to `Cc1cncc(Cc2cc(-c3ccccc3)ns2)c1`, the figures for the IC50 in series [1] and in series [2] were 1 nM and 8 nM, respectively. The “Ratio IC50” value in series [3] is on record as 8.

For the molecule `Cc1cncc(Cc2ccc(Sc3ccccc3)nc2)c1`, the IC50 was 5 nM in series [1] and 30 nM in series [2]. The “Ratio IC50” value in series [3] is given as 6.

As to `c1ccc(-c2cc(Cn3ccnc3)on2)cc1`, the results for the IC50 in series [1] and in series [2] were 148 nM and 1300 nM, respectively. For the same molecule, the “Ratio IC50” value in series [3] stood at 9.

Take `Cc1cncc(Cc2ccc(-c3cccc(NS(C)(=O)=O)c3)nc2)c1`: the values for the 50% inhibitory concentration (IC50) in series [1] and in series [2] were 2 nM and 16 nM, respectively. Also, the “Ratio IC50” value in series [3] is recorded as 8.

For the molecule `Cc1cncc(Cc2cnc(-c3ccccc3)o2)c1`, the values for the IC50 in series [1] and in series [2] were 14 nM and 116 nM, respectively. Moreover, the “Ratio IC50” value in series [3] came to 8.

With `c1ccc(-c2nscc2Cn2ccnc2)cc1`, the IC50 in series [1] was found to be 57 nM; in series [2], 174 nM. For the same molecule, the “Ratio IC50” value in series [3] is given as 3.

As to `Cn1nc(-c2ccccc2)cc1Cn1ccnc1`, the IC50 was determined as 58 nM in series [1] and 215 nM in series [2]. Moreover, the “Ratio IC50” value in series [3] is 4.

In the case of `Cc1cncc(Cc2ccc(Sc3ccccc3F)nc2)c1`, the IC50 stood at 3 nM in series [1] and 24 nM in series [2]. In addition, the “Ratio IC50” value in series [3] stood at 8.

On to `c1ccc(-c2ncc(Cn3ccnc3)s2)cc1`, for which the IC50 in series [1] was 62 nM; in series [2] it was 459 nM. The “Ratio IC50” value in series [3] was found to be 7.

`Cc1cncc(Cc2ccc(-c3cnn(C)c3)nc2)c1`: the 50% inhibitory concentration (IC50) in series [1] was found to be 42 nM; in series [2], 182 nM. In addition, the “Ratio IC50” value in series [3] is 4.

For the molecule `CC(C)(C(=O)c1cccnc1)c1cccnc1` [METYRAPONE], in series [4], the half-life (in general, the time needed for the level to fall by half in the phase considered) at 1 µM stood at 12 min. For the same molecule, in series [5], it took 5 µM to reach half-maximal inhibition (IC50).

Values taken from ChEMBL document CHEMBL4014346, “Lead Optimization Generates CYP11B1 Inhibitors of Pyridylmethyl Isoxazole Type with Improved Pharmacological Profile for the Treatment of Cushing's Disease” (J Med Chem, 2017).
